Source: PubChem (The Scripps Research Institute Molecular Screening Center)
Rows were chosen to be rich in hits. Some 2% of all compounds tested hit in one or more screens of this group.
UHRF1 MBD2 ctr: UHRF1 methyl-DNA binding inhibition. Q96T88. UHRF1 binding to methylated oligo, TR-FRET. inhibition, % at 4.4 µM. hit rate 0.75% among 370,000; in the data active means inhibition above about 21%;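 further: UHRF1 SRA domain binding a hemimethylated CpG hairpin DNA probe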
ARFGAP1 inhibitor: inhibits rat ARF GTPase activating protein 1. Arfgap1-stimulated ARF1 GTP hydrolysis, GDP FP detection. AID 651572. hit rate 0.26% among 360,000. inhibition, % at 16.5 µM;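 active means inhibition above a per-plate limit, mean inhibition of low control wells plus 3 SD, cut at about 25% in these data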
Target sequence (Q62848 1-136 limits assumed): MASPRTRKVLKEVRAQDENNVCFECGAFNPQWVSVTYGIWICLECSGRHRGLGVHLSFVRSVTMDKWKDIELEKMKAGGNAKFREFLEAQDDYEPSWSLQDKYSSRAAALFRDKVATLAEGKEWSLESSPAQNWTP
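Assay system: Rat Arfgap1 GAP domain (His6, aa 1-136), purified enzyme | Buffer or medium: HEPES 25 mM pH 7.5, NaCl 150 mM, MgCl2, DTT | Schedule: GTP hydrolysis reaction 2 h at 25 °C | Signal: FP of antibody-bound GDP Alexa 633 tracer, ex 620/em 688 nm | Measure: Percent inhibition of Arfgap1-stimulated GTP hydrolysis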
MBD2 inh: inhibitors of human MBD2 binding to methylated oligonucleotide; hit rate 0.31% among 370,000; Q9UBB5; inhibition, % at 4.4 µM; TR-FRET; in the data active means inhibition above about 13%
LEDGF integ inh: blocks HIV-1 LEDGF/p75-dependent DNA integration; TR-FRET IN-LEDGF/p75 DNA integration, Eu/Cy5; inhibition, % at 3.7 µM; hit rate 0.64% among 370,000;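 active means inhibition above the screen-wide mean plus 3 SD, cut at about 13% in these data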;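 further: signal is the Cy5 over europium emission ratio at 671 and 618 nm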
TDP2 absorb: blocks human TDP2 phosphodiesterase activity | O95551 | recombinant TDP2, T5PNP hydrolysis, p-nitrophenol absorbance 415 nm | inhibition, % at 12.8 µM | hit rate 0.34% among 370,000 | AID 720702;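 active means inhibition above the mean of all tested compounds plus 3 SD, set per campaign, cut at about 25% in these data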
Target sequence (O95551 whole entry, looked up): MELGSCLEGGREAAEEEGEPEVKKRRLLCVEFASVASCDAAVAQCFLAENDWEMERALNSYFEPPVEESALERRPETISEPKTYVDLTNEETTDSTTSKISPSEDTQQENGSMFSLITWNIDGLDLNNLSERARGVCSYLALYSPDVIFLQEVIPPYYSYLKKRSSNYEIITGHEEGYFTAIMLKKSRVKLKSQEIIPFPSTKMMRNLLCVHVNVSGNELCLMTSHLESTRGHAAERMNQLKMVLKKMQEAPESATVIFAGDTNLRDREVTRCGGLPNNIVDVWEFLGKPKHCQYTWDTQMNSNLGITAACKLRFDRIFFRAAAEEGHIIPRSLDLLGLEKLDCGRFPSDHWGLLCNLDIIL
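Test system: Human TDP2 enzyme | Reagent: 5 mM T5PNP | Compound dosing: 12.8 µM single point, 1% DMSO | Incubation: Enzyme reaction with compound for 2 h at 37 °C | Technique: p-Nitrophenol epi absorbance | Read-out: % inhibition relative to enzyme-containing and enzyme-free wells | Benchmarks: High control without enzyme, low control DMSO plus TDP2 | Replicates: Singlicate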
ASAP1 GAP inh: inhibitors of human ASAP1 ArfGAP activity | inhibition, % at 16.5 µM | ASAP1-stimulated ARF1 GTP hydrolysis, GDP FP detection | AID 624377 | hit rate 0.19% among 360,000; in the data active means inhibition above about 25%
IN multimer up: HIV-1 integrase multimerization activation, counter-screen. shares compounds with LEDGF integ inh. TR-FRET HIV-1 integrase multimerization, biochemical. activation, % at 7.7 µM. hit rate 17% among 2,000. AID 1053131; in the data active means activation above about 8.9%
TRFRET interf: optically interferes with TR-FRET readout in LEDGF counter-screen | shares compounds with LEDGF integ inh | TR-FRET optical interference counterscreen, HIV-1 IN multimerization | 2,000 tested, under 10 active | inhibition, % at 7.7 µM;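 active means inhibition above the mean over all tested compounds plus 3 SD, which no compound reached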
LEDGF integ conf: LEDGF/p75-dependent HIV-1 integration inhibition, confirmation; shares compounds with LEDGF integ inh; TR-FRET LEDGF/p75-dependent HIV-1 integration, biochemical; inhibition, % at 3.7 µM; hit rate 36% among 2,000; in the data active means inhibition above about 14%
Hits are given with their value; i = inactive; nt = no result given.

SMILES	UHRF1 MBD2 ctr	ARFGAP1 inhibitor	MBD2 inh	LEDGF integ inh	TDP2 absorb	ASAP1 GAP inh	IN multimer up	TRFRET interf	LEDGF integ conf
Cn1c(=O)[nH]c(=O)c2c1ncn2CCN1CCOCC1	i	i	i	i	i	i	nt	nt	nt
COc1cccc(Nc2nc(C(N)CC(C)C)cs2)n1 (centres undefined)	i	i	i	13.7	i	i	i	i	i
Cc1cnc(C(=O)OCC(=O)N2CCC(C)CC2)cn1	i	i	i	i	i	i	nt	nt	nt
Cc1ccc(NC(=O)C(=O)NCC2CCCO2)cc1C (centres undefined)	i	i	i	77.7	i	i	i	i	i
CCOC(=O)C1=C(C)NC(=O)CC1c1cc2c(cc1[N+](=O)[O-])OCO2 (centres undefined)	i	i	i	22	i	i	i	i	i
COc1ccc(N(CC(=O)Nc2cccc(N(C)S(C)(=O)=O)c2)S(=O)(=O)c2ccccc2)cc1Cl	i	i	i	44	i	i	i	i	i
O=C(NCC1CC1)c1cccc2c1C(=O)c1ccc(N3CCCC3)cc1S2(=O)=O	i	i	i	27	i	i	i	i	i
C[C@H](O)[C@@H]1CN2CCc3c([nH]c4cccc(-c5ccccc5)c34)[C@@H]2C[C@@H]1N(C)C(=O)C1CCCCC1	i	nt	i	i	i	nt	nt	nt	nt
CSC1=N/C(=C\c2ccc(C)o2)C(=O)S1	i	i	i	14	i	i	i	i	i
COc1ccc(S[C@]2(C(=O)N3CCN(c4ncccn4)CC3)CC(=O)N(C(=O)C3CC3)[C@@H]2c2ccc(OC)cc2)cc1	i	nt	i	i	i	nt	nt	nt	nt
Nc1[nH]c(C(=O)c2ccc(Br)cc2)c(-c2ccc(Br)cc2)c1C(=O)N1CCCCC1	i	nt	i	i	i	nt	nt	nt	nt
O=C(N/N=C/c1c(O)n(Cc2ccco2)c(=O)[nH]c1=O)c1ccccc1	34	i	i	53	i	i	13	i	i
C=CCNC(=O)NC[C@@]1(C(=O)OC)CC(=O)N(C)[C@@H]1c1ccccc1	i	nt	i	i	i	nt	nt	nt	nt
Cc1ccc(Cc2c(-c3ccc(C)cc3)nc3ccc(Cl)cn23)cc1	i	i	i	i	i	i	nt	nt	nt
Cc1cc(-c2csc(N)n2)c(C)n1Cc1ccco1	i	i	i	24	i	i	17	i	80
Nn1c(SCC(=O)Nc2ccccc2-c2ccccc2)nnc1-c1cc(-c2ccc(F)cc2)n[nH]1	i	nt	i	i	i	nt	nt	nt	nt
O=C(NCCc1ccccc1)C(=O)NCC1CCCO1 (centres undefined)	i	i	i	84.1	i	i	i	i	i
COC(=O)[C@]12C[C@H](CC(=O)N3CCN(C(=O)c4ccco4)CC3)C(=O)N(Cc3cccc4ccccc34)C1=C[C@H](C(C)(C)C)O[C@@H]2C	i	nt	i	i	i	nt	nt	nt	nt
COc1ccc(OC)c(S(=O)(=O)N2CCCC(c3noc(-c4ccc(C)cc4)n3)C2)c1 (centres undefined)	i	nt	i	i	i	nt	nt	nt	nt
COc1cccc(SCc2noc(C(=O)NCc3ccccc3)c2C(=O)NCc2ccccc2)c1	i	i	i	48.4	i	i	i	i	i
COC(=O)CSc1nnc(NC(=O)c2ccc3c(c2)OCO3)s1	i	i	i	25	i	i	i	i	i
CC1C=CC=CCCC=CC=CC=CC=CC(OC2O[C@H](C)[C@@H](O)[C@H](N)[C@@H]2O)CC(O)C(C(=O)O)C(O)CC(=O)CC(O)C(O)CCC(O)CC(O)CC(O)CC(=O)OC(C)C(C)C1O (some centres undefined)	i	nt	i	26	i	nt	i	i	43
COC(=O)C1CN(Cc2ccc(F)cc2)CCS(=O)(=O)N1Cc1ccc(F)cc1 (centres undefined)	i	nt	i	i	i	nt	nt	nt	nt
Nc1ccc2cc3ccc(N)cc3nc2c1	i	nt	i	44	i	nt	33	i	74
COC(=O)Nc1ccc(OCc2ccccc2)cc1	i	i	i	i	i	i	nt	nt	nt
SMILES	UHRF1 MBD2 ctr	ARFGAP1 inhibitor	MBD2 inh	LEDGF integ inh	TDP2 absorb	ASAP1 GAP inh	IN multimer up	TRFRET interf	LEDGF integ conf
COc1ccccc1N1C(=O)CC(Nc2ccc(N3CCOCC3)cc2)C1=O (centres undefined)	i	i	i	15	i	i	i	i	i
CCOC(=O)C(=O)Cc1cccnn1	25	i	i	22	i	i	i	i	50
CCCC(=O)N1CCCC1(C)C(=O)Nc1cc(C)ccc1C (centres undefined)	i	i	i	85	i	i	i	i	i
Cc1ccc(C)c(N=Cc2cc3c(cc2[N+](=O)[O-])OCO3)c1	37.6	i	i	39.7	i	i	i	i	i
COc1cccc(C=Nc2ccc(N3CCOCC3)cc2)c1O	i	i	i	17.9	i	i	i	i	i
Cc1ccc2nc(SCC(=O)NC3CCCCC3)nc(=O)n2c1	i	i	i	i	i	i	nt	nt	nt
O=C(N/N=C/C=C\c1ccco1)c1cccs1	i	i	i	15	i	i	i	i	20
CCCn1c(NC(=O)c2ccc(C)cc2)nc2ccccc21	i	i	i	19	i	i	i	i	22
O=C(CCCN=C1NS(=O)(=O)c2ccccc21)OCC(=O)c1ccccc1	i	i	i	i	i	i	nt	nt	nt
COC(=O)[C@@H]1[C@H](O[Si](C)(C)C(C)(C)C)[C@H]2O[C@H]2C[C@H]1S(=O)(=O)c1ccccc1	i	nt	i	i	i	nt	nt	nt	nt
CCn1ncc(NC(=S)Nc2ccc(OC)c(OC)c2)c1C(N)=O	i	i	i	14	i	i	i	i	i
COc1ccc(Cn2cc(COC(=O)N3CCOCC3)nn2)cc1	i	nt	i	i	i	nt	nt	nt	nt
COc1ccc(CCNC(=O)c2cc(Cl)nc3ccccc23)cc1	i	i	i	14.6	i	i	i	i	i
COC(=O)[C@]12C=CCN1[C@H](c1ccc(Cl)cc1)c1c(c3ccccc3n1S(=O)(=O)c1ccc(C)cc1)C2	i	nt	i	i	i	nt	nt	nt	nt
c1nc2nc3c(c(N4CCCC4)n2n1)CCCC3	i	nt	i	i	i	nt	nt	nt	nt
C=C(C)C(=O)Nc1cccc(C2=NOC3(C2)C[C@@H](C(N)=O)N(C(=O)[C@H]2CCC(=O)N2)C3)c1 (some centres undefined)	i	i	i	28.0	i	i	i	i	24.0
CCn1cc(S(=O)(=O)Nc2ccc(C)c(Cl)c2)cn1	i	i	i	i	i	i	nt	nt	nt
COCCNC(=O)c1onc(CSc2cccc(OC)c2)c1C(=O)NCCOC	i	i	i	i	i	i	nt	nt	nt
O=Cc1ccc(-c2c(-c3ccccc3)oc3c2C(OCCCCO)CCC3)o1 (centres undefined)	i	i	i	30	i	i	i	i	i
Cc1ccccc1-c1cc2nc(NCc3cccnc3)n(C)c(=O)c2s1	i	i	i	91	i	i	i	i	i
O=C(/C=C/c1ccco1)Oc1cccc2cccnc12	i	i	i	14	i	i	i	i	i
